According to ChEMBL document CHEMBL6134784, “Furoxan-piplartine hybrids as effective NO donors and ROS inducers in PC3 cancer cells: design, synthesis, and biological evaluation” (RSC Med Chem, 2024):
The source made the active and inactive calls. The rule behind the calls is not given here.

Experiments:
[1] = system: PC-3; test: Effect on NFE2L2 gene expression in human PC-3 cells at 0.05 uM measured after 3 hrs by qPCR analysis; assay type: functional, cell-based
Summary of the method: (§1)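 Seeded 1×10^5 cells per well in 6-well plates; PC3 treated 3 h. Total RNA extracted, qPCR; each target normalized to reference gene (β-actin) by efficiency-corrected ΔΔCt (Pfaffl) against a control calibrator sample, efficiencies from amplification profiles. Mean ± SEM of four independent experiments.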

[2] = system: PC-3; test: Induction of morphological changes in human PC-3 cells assessed as loss of adhesion at 0.05 uM measured after 24 hrs by phase contrast microscopy; assay type: functional, cell-based
Summary of the method: (§2)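 PC3 cells were seeded at 1×10^5 per well in 6-well plates and treated after 24 h, with or without 1 mM N-acetyl-L-cysteine. The same observation field was imaged by phase contrast microscopy at 1, 2, 3, 4 and 24 h. DMSO vehicle served as control.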

[3] = system: PC-3; test: Cell cycle arrest in human PC-3 cells assessed as down regulation of c-Myc gene expression at 0.05 uM measured after 3 hrs by qPCR analysis; assay type: functional, cell-based; summary of the method: as §1
[4] = system: PC-3; test: Induction of ROS generation in human PC-3 cells at 0.05 uM measured after 30 mins by CellROX reagent based flow cytometry; assay type: functional, cell-based
Summary of the method: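 PC3 seeded 1×10^5 per well in 6-well plates, after 24 h treated together with CellROX green (5 μM final) for 30 min at 37 °C; 0.1% DMSO negative control, 1 mM H2O2 positive control. Cells collected and CellROX-positive fraction measured by flow cytometry.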

[5] = system: PC-3; test: Induction of apoptosis in human PC-3 cells assessed as effect on BAX gene expression at 0.05 uM measured after 3 hrs by qPCR analysis; assay type: functional, cell-based; summary of the method: as §1
[6] = system: PC-3; test: Induction of mitochondrial membrane potential loss in human PC-3 cells at 0.05 uM measured after 30 mins by MitoTracker Red based confocal microscopy; assay type: functional, cell-based
Summary of the method: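 Confocal imaging of PC3 cells loaded with CellROX Green (2.5 μM) and MitoTracker Red (0.5 μM) for 30 min at 37 °C, then three PBS washes and immediate capture. The MitoTracker dye stains intact mitochondria and diffuses out when membrane potential drops. Vehicle 0.1% DMSO served as negative control and 1 mM H2O2 as positive control.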

[7] = system: PC-3; test: Cytotoxicity against human PC-3 cells assessed as cell growth inhibition at 0.05 uM measured after 48 hrs by CCK-8 assay relative to control; assay type: functional; details: read-out: GI
Summary of the method: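 PC3 at 1×10^4 cells per well attached 24 h, pretreated 1 h with carboxy-PTIO (0, 0.50, 3.13, 6.25, 12.50, 25, 50 μM), then compound added for 48 h; washed three times with PBS, growth read by CCK-8 as percent inhibition versus control cells; two experiments in triplicate.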

[8] = system: PC-3; test: Induction of apoptosis in human PC-3 cells assessed as early apoptotic cells at 0.05 uM measured after 6 hrs by Alexa Fluor 488-annexin V/propidium iodide staining based flow cytometry (reference value: 6%); assay type: functional
[9] = system: PC-3; test: Induction of ROS generation in human PC-3 cells at 0.05 uM measured after 30 mins by CellROX reagent based confocal microscopy; assay type: functional, cell-based
Summary of the method: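 Confocal ROS imaging of PC3: cells loaded with 2.5 μM CellROX green plus 0.5 μM MitoTracker Red for 30 min at 37 °C, washed three times in PBS, imaged immediately; DMSO vehicle and H2O2 controls.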

[10] = system: PC-3; test: Induction of DNA damage in human PC-3 cells assessed as increase in phosphorylated gamma-H2AX expression at 0.05 uM measured after 6 hrs by DAPI staining based confocal laser scanning microscopy; assay type: functional, cell-based
Summary of the method: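 γ-H2AX immunostaining: PC3 on coverslips (1×10^5 cells), serum-starved 18 h, then treated (methods state 1 h; legend states 6 h); fixed 3.7% formaldehyde, permeabilized 0.25% Triton X-100, blocked 3% albumin, anti-phospho-H2A.X Ser139 (1:500) then Alexa Fluor 488 secondary, DAPI nuclei; confocal, 500 cells per slide, three experiments; UVC 20 min positive control.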

[11] = system: PC-3; test: Induction of morphological changes in human PC-3 cells assessed as reduction in cell density at 0.24 uM measured after 24 hrs by phase contrast microscopy; assay type: functional, cell-based; summary of the method: as §2
[12] = system: PC-3; test: Cell cycle arrest in human PC-3 cells assessed as down regulation of cyclin D1 expression at 0.24 uM measured after 3 hrs by Western blot analysis; assay type: functional, cell-based
Summary of the method: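 Western blot: PC3 seeded 1×10^7 per 100 mm dish, treated 3 h or 6 h, lysed in RIPA with protease/phosphatase inhibitors; 50 μg protein on 12% SDS-PAGE, PVDF transfer, 5% milk block, anti-cyclin D1 (1:1000) overnight at 4 °C, HRP anti-rabbit secondary, β-actin loading control, ECL detection and band densitometry; two independent experiments.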

[13] = system: PC-3; test: Induction of morphological changes in human PC-3 cells assessed as cell rounding at 0.24 uM measured after 24 hrs in presence of antioxidant N-acetyl-L-cysteine by phase contrast microscopy; assay type: functional, cell-based; summary of the method: as §2
[14] = system: PC-3; test: Cell cycle arrest in human PC-3 cells assessed as down regulation of CCND1 gene expression at 0.24 uM measured after 3 hrs by qPCR analysis; assay type: functional, cell-based; summary of the method: as §1
[15] = system: PC-3; test: Induction of morphological changes in human PC-3 cells assessed as loss of adhesion at 0.24 uM measured after 24 hrs by phase contrast microscopy; assay type: functional, cell-based; summary of the method: as §2
[16] = system: PC-3; test: Cytotoxicity against human PC-3 cells assessed as reduction in cell viability at 0.24 uM measured after 24 hrs by SRB assay; assay type: functional, cell-based
Summary of the method: (§3)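 SRB assay: PC3 seeded 1×10^4 per well, after 24 h exposed 24 h at 37 °C, 5% CO2 with or without 1 mM N-acetyl-L-cysteine; vehicle 0.1% DMSO. Fixed with 15% TCA at 4 °C for 1 h, dried, stained 0.4% sulforhodamine B, dye solubilized in 10 mM Tris, absorbance 540 nm; ANOVA/Tukey.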

[17] = system: PC-3; test: Cell cycle arrest in human PC-3 cells assessed as down regulation of c-Myc gene expression at 0.24 uM measured after 3 hrs by qPCR analysis; assay type: functional, cell-based; summary of the method: as §1
[18] = system: PC-3; test: Cell cycle arrest in human PC-3 cells assessed as accumulation of cells at sub-G1 phase at 0.24 uM measured after 3 hrs by propidium iodide staining based flow cytometry (reference value: 0.75 +/- 0.21%); assay type: functional
Summary of the method: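 PC3 cells seeded 1×10^5 per well in 6-well plates, exposed 3 h, with or without 1 mM N-acetyl-L-cysteine pretreatment; vehicle 0.1% DMSO. Harvested with trypsin-EDTA, fixed in 75% ethanol in PBS at 4 °C for 30 min, stained 1 h with RNase (1.5 mg mL^-1) and propidium iodide (90 μg mL^-1); DNA content by flow cytometry. Phase fractions compared with control by ANOVA/Tukey.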

[19] = system: PC-3; test: Induction of apoptosis in human PC-3 cells assessed as necrotic cells at 0.24 uM measured after 6 hrs by Alexa Fluor 488-annexin V/propidium iodide staining based flow cytometry (reference value: 1.28%); assay type: functional
[20] = system: PC-3; test: Cytotoxicity against human PC-3 cells assessed as reduction in cell viability at 0.24 uM measured after 24 hrs in presence of antioxidant N-acetyl-L-cysteine by SRB assay; assay type: functional, cell-based; summary of the method: as §3

## COc1cc(/C=C/C(=O)N2CCC=CC2=O)cc(OC)c1OCCCCCCCCCCCCOc1no[n+]([O-])c1S(=O)(=O)c1ccccc1
[1]
  Activity: Active
[2]
  Activity: Active; Partial Loss Of Adhesion Observed
[3]
  Activity: Active
[4]
  Activity: Active
[5]
  Activity: inactive
[6]
  Activity: Active
[7]
  inhibition of growth at 0.05 µM: 65%
[8]
  Activity: 6.6%
[9]
  Activity: Active
[10]
  Activity: Active

## COc1cc(/C=C/C(=O)N2CCC=CC2=O)cc(OC)c1OCCCOc1no[n+]([O-])c1S(=O)(=O)c1ccccc1
[11]
  Activity: Active
[12]
  Activity: Active
[13]
  Activity: inactive
[14]
  Activity: Active
[15]
  Activity: Active; Partial Loss Of Adhesion Observed
[16]
  Activity: Active
[17]
  Activity: Active
[18]
  Activity: 7.6%
[19]
  Activity: 0.81%
[20]
  Activity: inactive
